# Wee1 stabilizer – inhibitors of human Wee1 degradation; 220,000 tested, 1.2% active; reporter increase, % at 5 µM; HeLa Luc-Wee1K328M stability, luciferase luminescence; 100% = proteasome inhibitor MG132 effect;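 active = activation above the mean of all tested compounds plus 3 SD, set per screening run, cut at about 8.8% in these data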;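 note: cells exposed to compound for 20 h before luminescence read; 0% = DMSO alone and 100% = MG132 at 30 µM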
# RBBP9 inhibitor – blocks human serine hydrolase RBBP9. O75884. recombinant RBBP9, FP-Rh probe fluorescence polarization. inhibition, % at 7.94 µM. 220,000 tested, 0.2% active. AID 1515;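 active = inhibition above the campaign mean of all tested compounds plus 3 SD, cut at about 14% in these data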;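 note: plate controls were DMSO wells with RBBP9 for no effect and wells lacking RBBP9 protein for full effect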
# Target sequence (O75884 whole entry, looked up): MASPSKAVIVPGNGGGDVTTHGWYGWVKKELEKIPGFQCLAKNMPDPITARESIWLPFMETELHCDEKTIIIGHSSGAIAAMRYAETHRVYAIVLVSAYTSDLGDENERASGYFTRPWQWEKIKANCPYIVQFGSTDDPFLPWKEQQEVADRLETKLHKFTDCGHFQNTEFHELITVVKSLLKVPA
#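 system = RBBP9 protein | input = RBBP9 at 2.5 µM in dispensed solution, before mixing | measured by = fluorescence polarization (mP), excitation 525 nm, emission 598 nm | incubation = enzyme-compound preincubation 30 min, then probe labeling 45 min, 25 °C | buffer or medium = Tris-NaCl-Pluronic buffer, pH 8.0 | compound = single dose 7.94 µM | also added = FP-Rh probe, 375 nM dispensing solution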
# zVAD death inh – L929 zVAD cell death inhibition. L929 zVAD necroptosis rescue, ATP luminescence, 24 h; with zVAD 60 µM. viability rescue, % at 10 µM. 220,000 tested, 0.38% active. AID 1377;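 active = activation, scaled between plate controls, above about 75%, limit read from the data; inactive = activation under that limit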;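 note: 0% = zVAD with DMSO and 100% = DMSO alone without zVAD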
# TNF death inh – TNF-alpha cell death inhibition in Jurkat FADD-/- cells | Jurkat FADD-/- TNF necroptosis rescue, ATP luminescence, 24 h; 0 = TNF only, 100 = no-TNF cells | activation (protection from cell death), % at 10 µM | 220,000 tested, 0.068% active;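 active = activation, meaning protection from cell death, of at least 50% relative to plate controls; inactive = activation below 50%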;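 note: necroptosis triggered by 40 ng/mL TNF-alpha added together with compound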
# m-calpain inh – blocks pig calpain II enzyme activity. inhibition, % at 16 µM. 220,000 tested, 0.37% active. purified calpain II, fluorogenic peptide substrate, 30 min;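 active = inhibition above about 50%, limit read from the data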
# Pf gametocyte – inhibitors of late stage P. falciparum gametocyte viability | AID 743093 | inhibition, % at 10.9 µM | 150,000 tested, 0.065% active | P. falciparum stage V gametocytes, ATP luminescence, 24 h;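 active = inhibition above the mean plus 3 SD of compounds within the control limits, set per campaign, cut at about 38% in these data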;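 note: 0% = DMSO wells and 100% = medium only without gametocytes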
# zVAD death conf – confirmed blocker of zVAD induced death in L929 cells | activation (protection from necroptosis), % at 10 µM | 760 tested, 16% active | shares compounds with zVAD death inh | L929 zVAD-induced necroptosis rescue, ATP luminescence, 24 h | AID 463117;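 active = mean protection from necroptosis of at least 50% over duplicate tests; inactive = mean protection below 50%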;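 note: 0% = cells with zVAD alone and 100% = vehicle cells without zVAD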
# Active calls of the source: *; i = inactive; . = not tested or not shown. Most compounds without a hit are left out; they make up all but 2.1% or so of the library.
SMILES,Wee1 stabilizer,RBBP9 inhibitor,zVAD death inh,TNF death inh,m-calpain inh,Pf gametocyte,zVAD death conf
Cc1cc(NC(=O)c2cccc(Oc3ccccc3)c2)n[nH]1,3,-10,78*,13,-18,-42,5
O=C(C1=NNCC1c1ccccc1)C1CO1 (stereo not drawn),-2,3,99*,91*,14,3,90*
Cc1ccc(NCc2nnc(SCC(N)=O)o2)c(C)c1,1,-9,3,0,-29,-11,.
Cc1ccc(NC(=O)COC(=O)c2ccc3c(c2)NC(=O)C2CCCN32)cc1C (stereo not drawn),-2,-13,90*,-4,i,-11,61*
CCOc1ccc(/C=C2\SC(=S)N(C(C(=O)O)c3ccccc3)C2=O)cc1OC (stereo not drawn),-1,-7,1,-1,18,5,.
COc1ccc(NC(=O)COC(=O)c2ccc(O)cc2)c([N+](=O)[O-])c1,2,-7,6,0,-8,-4,.
O=C(Nc1ccc(F)cc1)Nc1ccc(Cl)cn1,-1,-4,76*,13,13,10,23
CCOc1ccc(NC(=O)NC23CC4CC(CC(C4)C2)C3)cc1,0,8,88*,3,12,-21,47
O=C(CCC(=O)N1CCN(C(=O)c2ccco2)CC1)c1ccc(F)cc1,4,-2,76*,0,1,5,2
COc1ccc(-c2ccc(SCc3ccccn3)nn2)cc1OC,9,1,18,1,-28,-3,.
CCn1c(SCC(=O)NNC(=O)c2ccc(OC)cc2)nnc1-c1ccco1,1,1,5,1,-55,10,.
O=C(NC(=S)N1CCc2ccccc21)c1ccccc1Br,2,-4,0,0,8,-1,.
Nc1nnnn1/N=C/C(Br)=C/c1ccccc1,1,-5,116*,-17,-13,.,102*
COCC(=O)N1CCN(c2nc3ccccc3o2)CC1,2,-1,0,0,-2,-19,.
O=C(CCl)N(c1ccccc1)C1CCCCC1,-1,-1,78*,-20,-8,-4,66*
O=C1CC(C(=O)Nc2ccccc2)S/C(=N\N=C\c2ccco2)N1 (stereo not drawn),-1,-13,1,2,17,-10,.
COc1cccc(NC(=O)Nc2ccc(C(C)(C)C)cc2)c1,6,-4,79*,2,25,-36,8
CCOC(=O)C1CCN(S(=O)(=O)c2ccccc2[N+](=O)[O-])CC1,.,.,.,.,.,-3,.
O=C(NC(=S)Nc1ccccc1O)c1ccc(-c2ccc(Cl)cc2)o1,1,-4,0,-2,-11,-2,.
CCSc1nc(CC)c2c(c1C#N)CCCC2,0,3,.,-4,8,14,.
O=S(=O)(NCc1cccnc1)c1ccc(Cl)cc1,.,.,.,.,.,-7,.
COC(=O)N/N=C/c1cn(Cc2ccccc2F)c2ccccc12,2,-1,0,-4,-16,-11,.
O=C(CCl)Nc1cc(SCC(O)CO)cc([N+](=O)[O-])c1 (stereo not drawn),-1,-1,81*,-12,-19,-29,77*
N#CC(C#N)=C1C(=O)N(CCN2CCCCC2)c2ccccc21,2,-1,90*,-28,-8,12,35
Cc1[nH]nc2c1C(c1c[nH]c3ccccc13)C(C#N)=C(N)O2 (stereo not drawn),2,-5,77*,-5,-9,-1,37
SMILES,Wee1 stabilizer,RBBP9 inhibitor,zVAD death inh,TNF death inh,m-calpain inh,Pf gametocyte,zVAD death conf
CCOc1cc(/C=C2/SC(=S)NC2=O)ccc1OC(=O)c1ccco1,-2,-5,79*,3,26,-3,2
Cc1ccc(NC(=O)N2CCCC(C(=O)O)C2)cc1 (stereo not drawn),-1,-4,0,1,-24,16,.
COc1ccc(CCNC(=O)c2ccc(SC)cc2OC)cc1,5,-2,0,1,29,5,.
Cc1cc(C)c2c(N)c(C(=O)N/N=C/c3cccnc3)sc2n1,9.5*,-5,79*,-10,-23,-7,36
O=C(COc1ccccc1)Nc1ccc2[nH]c(=O)[nH]c2c1,0,3,76*,-2,-30,4,2
CN(Cc1ccccc1)CC(O)COc1ccc(CNCCOc2cccnc2)cc1 (stereo not drawn),-3,-5,0,1,9,-8,.

# Bioassay records as filed in PubChem.
